# Screening results as filed in PubChem BioAssay.
# NPY2 pot ag: potentiators or agonists of human neuropeptide Y receptor Y2. P49146. cells expressing NPY-Y2, potentiator/agonist read-out. activation, % at 3.6 µM. 220,000 compounds, 0.45% hits; in the data active = activation above about 27%;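 note: cells stimulated with NPY near EC25 plus isoproterenol at EC100; 0% = vehicle plus submaximal agonist and 100% = vehicle plus saturating agonist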
# Target sequence (P49146 whole entry, looked up): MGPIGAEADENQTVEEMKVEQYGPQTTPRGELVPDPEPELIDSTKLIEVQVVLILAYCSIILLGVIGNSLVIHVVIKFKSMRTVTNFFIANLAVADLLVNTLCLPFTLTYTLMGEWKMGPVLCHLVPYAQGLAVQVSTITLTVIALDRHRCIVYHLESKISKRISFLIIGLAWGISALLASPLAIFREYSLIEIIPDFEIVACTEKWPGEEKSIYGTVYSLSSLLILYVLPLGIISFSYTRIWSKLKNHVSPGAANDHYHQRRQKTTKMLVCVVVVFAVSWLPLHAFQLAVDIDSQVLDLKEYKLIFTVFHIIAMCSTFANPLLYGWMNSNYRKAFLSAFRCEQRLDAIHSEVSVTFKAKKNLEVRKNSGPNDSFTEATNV
# NPY-Y1 antag: NPY-Y1 (human) receptor antagonism; 200,000 compounds, 1% hits; HEK293-CNG Y1 cells, membrane potential fluorescence; NPY at EC95, then isoproterenol; inhibition, % at 3.6 µM; AID 1040; P25929;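 active = inhibition above the campaign mean inhibition of all tested compounds plus 3 SD, cut at about 20% in these data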;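 note: 0% = DMSO wells given NPY plus isoproterenol and 100% = isoproterenol alone without NPY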
# Target sequence (P25929 whole entry, looked up): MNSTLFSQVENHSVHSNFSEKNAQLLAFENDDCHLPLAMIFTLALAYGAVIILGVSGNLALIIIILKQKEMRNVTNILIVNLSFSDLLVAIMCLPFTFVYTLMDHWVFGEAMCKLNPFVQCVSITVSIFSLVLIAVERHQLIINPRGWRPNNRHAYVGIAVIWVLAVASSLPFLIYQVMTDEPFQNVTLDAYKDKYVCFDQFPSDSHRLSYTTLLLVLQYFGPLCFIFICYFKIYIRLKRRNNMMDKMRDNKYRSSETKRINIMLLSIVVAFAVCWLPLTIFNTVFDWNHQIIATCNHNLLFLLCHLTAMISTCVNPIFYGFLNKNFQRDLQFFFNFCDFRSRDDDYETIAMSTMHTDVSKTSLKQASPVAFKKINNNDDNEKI
#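 Material: HEK293 cells with Y1 receptor plus CNG channel; times: compound incubation 1 h at room temperature, readout 45 min post-stimulation; signal: fluorescence, membrane potential probe; read-out basis: fluorescence ratio normalized to % inhibition between controls; benchmarks: full-block control isoproterenol-only wells, zero-block control NPY plus isoproterenol wells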
# NPY1 pot ag: human NPY-Y1 potentiation or agonism, primary screen | NPY-Y1 expressing cells, potentiator/agonist activation | AID 1304 | activation, % at 3.6 µM | 220,000 compounds, 0.37% hits; in the data active = activation above about 33%, passing the limit was not always enough;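 note: cells stimulated with NPY at EC10 then isoproterenol at EC100; 0% = low agonist plus stimulus and 100% = saturating agonist plus stimulus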
# NPY-Y2 antag: antagonists of human neuropeptide Y receptor Y2; P49146; NPY-Y2 expressing cells, antagonist mode; 140,000 compounds, 0.99% hits; inhibition, % at 2.7 µM; in the data active = inhibition above about 17%;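 note: 0% = vehicle with agonist challenge and 100% = reference antagonist with challenge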
# NPY-Y1 pot conf: confirmation of human NPY-Y1 receptor potentiators or agonists; AID 1546; activation, % at 3.6 µM; cell-based NPY-Y1 potentiator/agonist assay; shares compounds with NPY1 pot ag; 280 compounds, 20% hits; in the data active = activation above about 45%;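 note: cells challenged with NPY at its EC10 plus isoproterenol stimulus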
# NPY-Y2 counter: potentiates or activates NPY-Y2, counter-screen for NPY-Y1 hits; activation, % at 3.6 µM; shares compounds with NPY1 pot ag; HEK293-CNG cells, membrane-potential fluorescence (FLIPR), 1536-well; 280 compounds, 20% hits; AID 1649; in the data active = activation above about 33%
# NPY-Y1 ag: activates human NPY-Y1, counter-screen for NPY-Y1 potentiators; shares compounds with NPY1 pot ag; HEK293 Y1-CNGC, membrane potential fluorescence, agonist mode; activation, % at 3.6 µM; 280 compounds, 50% hits;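 active = percent activation above the mean of DMSO-only control wells plus 3 SD of those wells, cut at about 18% in these data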;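 note: cells challenged with isoproterenol plus Ro 20-1724 with no NPY in test wells; Y1 agonism lowers isoproterenol-driven cAMP and reduces probe fluorescence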
# NPY-Y2 ag: counter-screen for NPY-Y1 potentiators or agonists: agonists of NPY-Y2 | shares compounds with NPY1 pot ag | HEK293 Y2-CNGC, membrane potential fluorescence, agonist mode | activation, % at 3.6 µM | 280 compounds, 67% hits | AID 1698;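 active = activation above the solvent-only control wells' mean plus 3 SD, cut at about 11% in these data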;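 note: 0% = DMSO with isoproterenol and 100% = 40 nM NPY maximal response; agonism lowers cAMP so well fluorescence drops in active wells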
# CNGC inh 2: counter-screen for NPY-Y1 potentiators or agonists: CNG channel inhibitors | shares compounds with NPY1 pot ag | HEK293-CNG parental, isoproterenol cAMP, membrane potential fluorescence | inhibition, % at 3.6 µM | 280 compounds, 42% hits;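 active = inhibition above the mean of stimulated solvent-only control wells plus 3 SD, cut at about 22% in these data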;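 note: 0% = isoproterenol-stimulated DMSO wells and 100% = unstimulated DMSO wells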
# * marks the source's active call; other numbers are inactive results; . = not tested or not shown. Compounds with a hit are over-represented: about 1.8% of the library has one in this group of screens.
SMILES,NPY2 pot ag,NPY-Y1 antag,NPY1 pot ag,NPY-Y2 antag,NPY-Y1 pot conf,NPY-Y2 counter,NPY-Y1 ag,NPY-Y2 ag,CNGC inh 2
COc1cc2c(cc1NC(=O)CN1C(=O)NC3(CCc4ccccc43)C1=O)oc1ccccc12 (stereo not given),19.4,-7.0,34.8*,-1.8,61.9*,39.1*,37.1*,44.0*,44.7*
C=CCNC(=O)O/N=C/c1csc([N+](=O)[O-])c1,-10.4,.,0.3,.,.,.,.,.,.
Cc1ccc(S(=O)(=O)N(CC(=O)N2CCC(C)CC2)Cc2ccccc2F)cc1,19.7,2.6,79.1*,1.4,-5.2,-0.2,-10.5,-5.9,1.3
c1ccc(C2c3[nH]c4ccccc4c3CCN2Cc2cccn2-c2ccccn2)nc1 (stereo not given),-28.6,.,-1.0,.,.,.,.,.,.
Cc1nc2ccccc2c(=O)n1NC(=O)c1cccc([N+](=O)[O-])c1,2.3,-0.1,18.3,.,.,.,.,.,.
Cc1ccc(NC(=O)c2noc3c2CCCCC3)cc1C,-4.9,7.8,49.1*,5.1,-11.4,-3.6,-11.1,-5.4,-14.2
CC(=O)c1sc(Nc2nc3ccc(F)cc3s2)nc1C,17.5,-19.8,45.0*,-4.8,28.0,15.1,16.4,20.1*,18.5
COCCCn1c(SCc2nnc(-c3ccc(OC)c(OC)c3)o2)nc2ccccc2c1=O,-6.3,13.8,-23.5,16.4,.,.,.,.,.
Cc1[nH][nH]c(=O)c1C(c1ccccc1[N+](=O)[O-])C(C#N)C#N (stereo not given),11.7,4.0,0.3,.,.,.,.,.,.
CCN=c1scc(-c2cccs2)n1/N=C/c1cc(OC)ccc1O,-0.7,-1.1,-13.5,3.5,.,.,.,.,.
Cc1ccc(O)c(C(=O)c2cnc3c(c2)c(-c2ccc(F)cc2)c(C#N)c(=O)n3C)c1,8.8,-4.4,42.2*,.,61.3*,54.6*,49.3*,53.6*,34.1*
O=C(CCc1nnc(COc2ccccc2)o1)NC1(c2ccccc2)CC1,-9.0,9.7,12.6,.,.,.,.,.,.
COc1ccc(CCNCC(O)Cn2c3ccccc3c3ccccc32)cc1OC (stereo not given),16.6,5.6,22.2,.,.,.,.,.,.
Cc1ccc(Cn2nnc3c(=O)n(CC(=O)OCc4ccccc4)cnc32)cc1,27.8,-8.1,48.5*,5.3,13.9,6.5,18.2*,11.0*,29.7*
Cc1cccc(N(C(=O)Nc2ccc(Cl)cc2)C2=NCC(C)S2)n1 (stereo not given),-7.4,-2.8,36.9*,.,2.0,0.5,3.1,11.6*,8.0
CC(=O)c1ccccc1OCC(O)CN1CCN(CCN2C(=O)c3cccc4cccc(c34)C2=O)CC1 (stereo not given),18.9,-6.7,36.5*,.,30.0,26.8,10.0,20.0*,14.6
CCn1ncc(Br)c1C(=O)Nc1ccc(F)c([N+](=O)[O-])c1,20.4,-12.0,45.4*,-1.3,40.2,39.0*,39.9*,27.0*,35.6*
O=C(COC(=O)c1ccc(CO)cc1)Nc1ccc(OC(F)F)cc1,3.6,-2.8,-3.0,.,.,.,.,.,.
COc1ccc(N(CCCN2C(=O)c3cccc4cccc(c34)C2=O)C(=O)c2cccnc2)cc1,-5.7,-1.5,18.5,.,.,.,.,.,.
Brc1ccc(Nc2nc(-c3cccnc3)cs2)cc1,27.9,-11.0,37.4*,.,42.3,31.1,43.2*,38.1*,34.1*
CCOC(=O)C1=C(CC)Nc2ccccc2N/C1=N\S(=O)(=O)c1cc(Br)ccc1Br,15.5,-2.2,32.8*,.,7.1,5.7,4.0,1.2,7.1
Cc1ccc(N=CC2=C(O)CC(c3ccc(Cl)cc3)CC2=O)cc1 (stereo not given),1.7,-2.1,3.6,5.1,.,.,.,.,.
Cc1c(Cl)ccc2c1NC(=O)[C@]21[C@@H]2C(=O)N(Cc3ccccc3)C(=O)[C@@H]2[C@@H]2CCCN21,7.5,-2.1,31.8*,-3.5,22.5,14.3,15.2,10.7*,16.4
Cc1noc(C)c1CSc1nnnn1-c1ccc(Cl)cc1,-1.4,-6.4,-11.6,1.2,.,.,.,.,.
COc1ccc(N(CCCN2C(=O)c3cccc4cccc(c34)C2=O)C(=O)c2ccncc2)cc1,-4.2,3.5,42.4*,.,-1.6,-7.0,-11.2,-4.4,-3.9
SMILES,NPY2 pot ag,NPY-Y1 antag,NPY1 pot ag,NPY-Y2 antag,NPY-Y1 pot conf,NPY-Y2 counter,NPY-Y1 ag,NPY-Y2 ag,CNGC inh 2
O=C(CN1C(=O)COc2ccc(S(=O)(=O)N3CCOCC3)cc21)NCc1ccco1,6.9,.,1.2,.,.,.,.,.,.
Nc1nc(Nc2ccccc2)nc(NCc2ccccc2)c1[N+](=O)[O-],22.6,.,16.9,.,.,.,.,.,.
O=C(Nc1ccccc1N1CCCCC1)c1ccc(Cl)c([N+](=O)[O-])c1,9.5,-9.6,50.6*,.,45.0*,38.5*,29.5*,37.8*,34.3*
Cc1nc(C)c(-c2csc(Nc3cccnc3)n2)s1,25.9,-15.8,40.1*,-6.7,51.1*,41.4*,52.6*,52.0*,41.4*
CCCC(=O)Nc1cccc(C(=O)Nc2ccccc2OCC)c1,-0.8,0.3,-5.6,.,.,.,.,.,.
COC(=O)[C@@H]1CC[C@H](C)[C@@H](c2ccc(C)cc2)N1C(=O)c1ccc(/C=N/OC[C@@H](O)[C@H]2O[C@@H]3OC(C)(C)O[C@@H]3[C@H]2O)cc1,16.1,-3.2,38.9*,-0.1,5.7,0.0,-2.4,6.2,-10.2
COc1ccccc1NC(=O)CSc1nnc(C2CCCCC2)n1-c1ccccc1,-1.8,.,30.6,.,.,.,.,.,.
COc1cccc(N2CCN(C(=O)/C=C/c3ccco3)CC2)c1,-3.4,10.6,-10.9,.,.,.,.,.,.
CCOC(=O)CNC(c1ccccc1)c1cc(Br)ccc1NC(=O)OCC (stereo not given),-23.0,19.1,-24.2,8.4,.,.,.,.,.
Cc1oc2ccc(O)c(CN(C)C)c2c1C(=O)c1ccccc1,14.4,2.4,47.4*,.,14.0,20.6,16.1,10.9*,-10.4
CCn1c2ccccc2c2cc(NC(=O)c3cc(OC)cc(OC)c3)ccc21,3.7,3.5,-6.4,4.1,.,.,.,.,.
O=C(O)/C=C/c1ccc(S(=O)(=O)NCc2ccco2)cc1,-9.7,2.1,64.3*,.,4.3,-3.3,-9.8,-8.2,-1.9
Cc1ccc(NS(=O)(=O)c2ccc(NC(=O)c3cccs3)cc2)c(C)c1,-6.4,-6.6,-5.8,-3.1,.,.,.,.,.
CN(Cc1cnccn1)Cc1ccccc1OCC(O)CN1CCc2ccccc2C1 (stereo not given),-14.8,8.2,-18.9,.,.,.,.,.,.
COC(=O)COc1ccc(/C=C2/NC(=O)N(CC(=O)OC)C2=O)cc1,8.9,-2.4,49.1*,.,117.6*,89.8*,102.9*,89.1*,96.4*
CCOC(=O)c1[nH]c(C)c(C(=O)N2CCN(c3ccccc3)CC2)c1C,-4.0,2.6,-25.2,4.9,.,.,.,.,.
